From ChEMBL document CHEMBL3779864, “Dual Alleviation of Acute and Neuropathic Pain by Fused Opioid Agonist-Neurokinin 1 Antagonist Peptidomimetics” (ACS Med Chem Lett, 2015)
Active and inactive are the calls of the source. The rule behind the calls is not given here.

Key:
Mu-type opioid receptor [1] = biological target: Mu-type opioid receptor (Rattus norvegicus, UniProt P33535); test: Displacement of [3H]DAMGO from mu opioid receptor in rat brain membrane after 2 hrs; type: cell membranes
Method in brief: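 Rat brain membranes, with [3H]DAMGO as the MOR radioligand, measured as displacement binding. Values are means of 3–4 experiments.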

Mu-type opioid receptor [2] = biological target: Mu-type opioid receptor (Cavia porcellus, UniProt P97266); test: Agonist activity at mu opioid receptor in guinea pig ileum assessed as inhibition of electrically-stimulated muscle contraction; type: tissue-based
Method in brief: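 Guinea pig ileum preparation used as the MOR-representative functional assay. Values are means of 3–4 experiments.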

[3] = biological target: Delta-type opioid receptor (Rattus norvegicus, UniProt P33533); test: Displacement of [3H]DSLET from delta opioid receptor in rat brain membrane after 2 hrs; type: cell membranes
Method in brief: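 Rat brain membranes, with [3H]DSLET as the DOR radioligand, measured as displacement binding. Values are means of 3–4 experiments.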

[4] = biological target: Delta-type opioid receptor (Mus musculus, UniProt P32300); test: Agonist activity at delta opioid receptor in mouse vas deferens assessed as inhibition of electrically-stimulated muscle contraction; type: tissue-based
Method in brief: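 Electrically stimulated mouse vas deferens, a DOR-representative tissue assay. Means of 3–4 experiments.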

Substance-P receptor = Substance-P receptor (Homo sapiens, UniProt P25103); test: Displacement of [3H]SP from human NK1 receptor transfected in CHO cells by liquid scintillation counting method; type: cell-based
Method in brief: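 hNK1 receptor expressed in CHO cells, measured as [3H]SP displacement. Values are means of 3–4 experiments.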

Rattus norvegicus [5] = test: Antinociceptive activity in it dosed naive Wistar rat after 30 mins by tail flick test analysis; type: functional, organism-based
Method in brief: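 Naïve rats were dosed intrathecally at several doses. Tail-flick latency was read 30 min after dosing and compared with vehicle-treated naïve rats.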

Rattus norvegicus [6] = species: Rattus norvegicus; test: Antinociceptive activity in Wistar rat model of chronic constriction injury-induced neuropathic pain assessed as reduction in allodynia at 0.8 to 3.5 nmol after 30 mins by von Frey test; type: functional, organism-based
Method in brief: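 Rats underwent chronic constriction injury of the sciatic nerve. Seven days later, drug was given intrathecally as single injections at increasing doses. Allodynia was read by von Frey test 30 min after dosing and compared with vehicle-treated CCI rats.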

Rattus norvegicus [7] = species: Rattus norvegicus; test: Antinociceptive activity in Wistar rat model of chronic constriction injury-induced neuropathic pain assessed as reduction in hyperalgesia at 0.8 to 3.5 nmol after 30 mins by cold plate test; type: functional, organism-based
Method in brief: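 Rats underwent chronic constriction injury of the sciatic nerve. Seven days later, drug was given intrathecally as single injections at increasing doses. Hyperalgesia was read by cold plate test 30 min after dosing and compared with vehicle-treated CCI rats.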

Rattus norvegicus [8] = species: Rattus norvegicus; test: Antinociceptive activity in Wistar rat model of chronic constriction injury-induced neuropathic pain assessed as reduction in allodynia at 3.5 nmol, it QD for 6 consecutive days by von Frey test; type: functional, organism-based
Method in brief: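 Rats with chronic constriction injury of the sciatic nerve, dosed intrathecally once daily for 6 consecutive days starting day 7 post-CCI. Allodynia measured by von Frey, hyperalgesia by cold plate. Doses: morphine 3.5 nmol, hybrids 0.8 or 1 nmol. Compared with vehicle-treated CCI rats and with morphine-treated CCI rats.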

Rattus norvegicus [9] = species: Rattus norvegicus; test: Potency index, ratio of antinociceptive activity of compound at 8 to 10 nmol, it to antinociceptive activity of morphine at 35 nmol, it in naive Wistar rat after 30 mins; type: functional
Rattus norvegicus [10] = species: Rattus norvegicus; test: Antinociceptive activity in naive Wistar rat at 8 nmol, it after 2 hrs by tail flick test analysis; type: functional, organism-based
Method in brief: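 Naïve rats got an intrathecal dose. The tail-flick response was followed over time up to 2 h after dosing.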

Rattus norvegicus [11] = species: Rattus norvegicus; test: Antinociceptive activity in Wistar rat model of chronic constriction injury-induced neuropathic pain assessed as reduction in hyperalgesia at 0.8 nmol, it QD for 6 consecutive days by cols plate test; type: functional, organism-based
Method in brief: (§1)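 Starting day 7 after sciatic nerve CCI, rats got 0.8 nmol i.t. once daily for 6 consecutive days. Allodynia was read by von Frey and hyperalgesia by cold plate. Comparisons were against vehicle-treated CCI rats and against rats given morphine 3.5 nmol i.t. on the same schedule.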

Rattus norvegicus [12] = test: Antinociceptive activity in Wistar rat model of chronic constriction injury-induced neuropathic pain assessed as reduction in allodynia at 0.8 nmol dosed on day7 after tolerance development with morphine dosed at 3.5 nmol, it QD for 6 days by von Frey test; type: functional, organism-based
Method in brief: (§2)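 Rats with sciatic nerve CCI got morphine 3.5 nmol i.t. once daily for 6 days, starting day 7 after CCI. On day 7 of repeated dosing (day 14 after CCI) they received a single i.t. dose of 0.8 nmol. Allodynia was read by von Frey and hyperalgesia by cold plate. Each was compared with pretest, with day 6 and with day 1 of dosing.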

Rattus norvegicus [13] = test: Antinociceptive activity in Wistar rat model of chronic constriction injury-induced neuropathic pain assessed as reduction in hyperalgesia at 0.8 nmol dosed on day7 after tolerance development with morphine dosed at 3.5 nmol, it QD for 6 days by cold plate test; type: functional, organism-based; method in brief: as §2
Rattus norvegicus [14] = species: Rattus norvegicus; test: Antinociceptive activity in Wistar rat model of chronic constriction injury-induced neuropathic pain assessed as reduction in allodynia at 0.8 nmol, it QD for 6 consecutive days by von Frey test; type: functional, organism-based; method in brief: as §1
Rattus norvegicus [15] = test: Antinociceptive activity in Wistar rat model of chronic constriction injury-induced neuropathic pain assessed as reduction in hyperalgesia at 3.5 nmol dosed on day7 after tolerance development with compound13 dosed at 1 nmol, it QD for 6 days by cold plate test; type: functional, organism-based
Method in brief: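 Cross-tolerance design in CCI rats: intrathecal dosing once daily for 6 days from day 7 post-CCI (morphine 3.5 nmol, hybrids 0.8 or 1 nmol). On day 7 of dosing (day 14 post-CCI), morphine-tolerant rats received a single hybrid dose and hybrid-tolerant rats received morphine 3.5 nmol. Read by von Frey or cold plate and compared with pretest, day 1 and day 6.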

Rattus norvegicus [16] = species: Rattus norvegicus; test: Antinociceptive activity in Wistar rat model of chronic constriction injury-induced neuropathic pain assessed as reduction in hyperalgesia at 0.8 nmol, it QD for 6 consecutive days measured on day-4 and day-5 by cold plate test relative to morphine; type: functional, organism-based; method in brief: as §1
Rattus norvegicus [17] = test: Potency index, ratio of antiallodynic effect of compound to antiallodynic effect of morphine in it dosed naive Wistar rat at 0.8 to 3.5 nmol after 30 mins by cold plate test; type: functional

Chain of Mu-type opioid receptor (Rattus norvegicus, UniProt P33535) (P33535 whole entry): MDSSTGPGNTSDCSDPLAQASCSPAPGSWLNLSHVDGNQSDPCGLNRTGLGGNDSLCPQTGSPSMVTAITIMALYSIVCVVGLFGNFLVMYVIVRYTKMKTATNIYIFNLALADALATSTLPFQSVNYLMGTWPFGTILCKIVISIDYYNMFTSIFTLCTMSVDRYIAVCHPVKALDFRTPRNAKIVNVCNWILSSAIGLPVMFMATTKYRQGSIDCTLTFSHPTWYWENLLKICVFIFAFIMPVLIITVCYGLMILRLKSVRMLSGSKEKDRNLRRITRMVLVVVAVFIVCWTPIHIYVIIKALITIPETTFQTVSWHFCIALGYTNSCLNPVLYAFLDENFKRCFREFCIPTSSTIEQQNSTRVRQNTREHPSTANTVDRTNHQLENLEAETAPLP
Chain of Delta-type opioid receptor (Rattus norvegicus, UniProt P33533) (P33533 whole entry): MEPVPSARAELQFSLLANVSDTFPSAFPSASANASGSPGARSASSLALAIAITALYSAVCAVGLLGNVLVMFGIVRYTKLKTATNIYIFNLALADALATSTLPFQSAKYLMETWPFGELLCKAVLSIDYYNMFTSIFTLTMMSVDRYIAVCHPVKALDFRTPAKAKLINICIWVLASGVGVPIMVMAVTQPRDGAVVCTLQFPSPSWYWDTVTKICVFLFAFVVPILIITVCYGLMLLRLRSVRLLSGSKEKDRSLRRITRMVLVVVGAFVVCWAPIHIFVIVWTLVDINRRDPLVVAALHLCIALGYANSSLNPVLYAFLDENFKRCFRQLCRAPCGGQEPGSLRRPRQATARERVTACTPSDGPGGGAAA
Chain of Mu-type opioid receptor (Cavia porcellus, UniProt P97266) (P97266 whole entry): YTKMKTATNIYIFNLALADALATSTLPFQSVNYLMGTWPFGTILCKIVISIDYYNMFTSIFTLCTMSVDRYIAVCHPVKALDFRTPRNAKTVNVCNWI
Chain of Delta-type opioid receptor (Mus musculus, UniProt P32300) (P32300 whole entry): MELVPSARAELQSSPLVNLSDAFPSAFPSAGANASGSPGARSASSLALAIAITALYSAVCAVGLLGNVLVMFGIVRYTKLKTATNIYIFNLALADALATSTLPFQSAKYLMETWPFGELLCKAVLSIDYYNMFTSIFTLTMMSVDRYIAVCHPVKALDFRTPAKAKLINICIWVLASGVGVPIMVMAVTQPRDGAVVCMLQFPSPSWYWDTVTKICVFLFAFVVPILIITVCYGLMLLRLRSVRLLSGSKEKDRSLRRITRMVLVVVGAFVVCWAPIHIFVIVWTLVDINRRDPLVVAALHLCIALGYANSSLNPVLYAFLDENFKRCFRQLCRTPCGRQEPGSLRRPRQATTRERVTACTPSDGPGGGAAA
Chain of Substance-P receptor (P25103 whole entry): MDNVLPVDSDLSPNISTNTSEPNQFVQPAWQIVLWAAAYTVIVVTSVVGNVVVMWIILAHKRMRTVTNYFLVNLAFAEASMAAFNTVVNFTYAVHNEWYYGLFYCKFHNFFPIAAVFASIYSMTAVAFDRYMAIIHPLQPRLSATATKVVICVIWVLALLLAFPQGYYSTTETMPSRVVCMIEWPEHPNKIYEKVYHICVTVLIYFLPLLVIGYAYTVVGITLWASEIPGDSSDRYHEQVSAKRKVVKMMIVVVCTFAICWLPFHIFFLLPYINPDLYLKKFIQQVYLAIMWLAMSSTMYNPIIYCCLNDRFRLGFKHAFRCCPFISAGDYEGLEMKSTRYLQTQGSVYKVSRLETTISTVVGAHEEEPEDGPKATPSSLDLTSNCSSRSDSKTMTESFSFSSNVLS

| Compound | Ki (Mu-type opioid receptor [1]) [nM] | IC50 (Mu-type opioid receptor [2]) [nM] | Ki [3] [nM] | IC50 [4] [nM] | Ki (Substance-P receptor) [nM] | Activity (Rattus norvegicus [5]) | Activity (Rattus norvegicus [6]) | Activity (Rattus norvegicus [7]) | Activity (Rattus norvegicus [8]) | Ratio (Rattus norvegicus [9]) | Activity (Rattus norvegicus [10]) | Activity (Rattus norvegicus [11]) | Activity (Rattus norvegicus [12]) | Activity (Rattus norvegicus [13]) | Activity (Rattus norvegicus [14]) | Activity (Rattus norvegicus [15]) | Activity (Rattus norvegicus [16]) | Ratio (Rattus norvegicus [17]) |
| --- | --- | --- | --- | --- | --- | --- | --- | --- | --- | --- | --- | --- | --- | --- | --- | --- | --- | --- |
| Cc1cc(O)cc(C)c1C[C@H](N)C(=O)N[C@H](CCCNC(=N)N)C(=O)N[C@H]1Cc2ccccc2CN(CCC(=O)N2CC[C@@H](C(=O)N(C)Cc3cc(C(F)(F)F)cc(C(F)(F)F)c3)[C@H](c3ccccc3)C2)C1=O | 3.07 | 30.1 | 7.07 | 10.3 | 1.9 |  |  |  |  |  |  |  |  |  |  |  |  |  |
| CN[C@@H]1CCN(C(=O)c2cc(C(F)(F)F)cc(C(F)(F)F)c2)C[C@@H]1c1ccccc1 |  |  |  |  |  | inactive | Active | Active | inactive |  |  |  |  |  |  |  |  |  |
| Cc1cc(O)cc(C)c1C[C@H](N)C(=O)N[C@H](CCCNC(=N)N)C(=O)N[C@@H](Cc1ccccc1)C(=O)N[C@@H](CCCCN)CC(N)=O | 0.187 | 5.9 | 290 | 7.7 |  |  |  |  |  |  |  |  |  |  |  |  |  |  |
| Cc1cc(O)cc(C)c1C[C@H](N)C(=O)N[C@H](CCCNC(=N)N)C(=O)N[C@@H](Cc1ccccc1)C(=O)N[C@@H](CCCCN)CC(=O)N1CC[C@@H](C(=O)N(C)Cc2cc(C(F)(F)F)cc(C(F)(F)F)c2)[C@H](c2ccccc2)C1 | 20.2 | 538 | > 1000 | 1660 | 2.2 |  |  |  |  |  |  |  |  |  |  |  |  |  |
| Cc1cc(O)cc(C)c1C[C@H](N)C(=O)N[C@H](CCCNC(=N)N)C(=O)N[C@H]1Cc2ccccc2CN(CCC(=O)N2CCN([C@@H]3CCN(C(=O)c4cc(C(F)(F)F)cc(C(F)(F)F)c4)C[C@@H]3c3ccccc3)CC2)C1=O | 1.18 | 20.3 | 10.6 | 14.1 | 1.4 |  | Active | Active | inactive | 3.5 | Active | Active | Active | Active | inactive | Active | Active | 3.5 |
